Laboratory results from ChEMBL document CHEMBL2163188, “Discovery of piragliatin--first glucokinase activator studied in type 2 diabetic patients” (J Med Chem, 2012).

How the values were obtained:
[1] = target: T1, Hexokinase-4 (Homo sapiens) (UniProt P35557); assay: Activation of human recombinant glucokinase assessed as concentration required for 1.5 fold increase in enzymatic activity
T1 sequence (whole entry): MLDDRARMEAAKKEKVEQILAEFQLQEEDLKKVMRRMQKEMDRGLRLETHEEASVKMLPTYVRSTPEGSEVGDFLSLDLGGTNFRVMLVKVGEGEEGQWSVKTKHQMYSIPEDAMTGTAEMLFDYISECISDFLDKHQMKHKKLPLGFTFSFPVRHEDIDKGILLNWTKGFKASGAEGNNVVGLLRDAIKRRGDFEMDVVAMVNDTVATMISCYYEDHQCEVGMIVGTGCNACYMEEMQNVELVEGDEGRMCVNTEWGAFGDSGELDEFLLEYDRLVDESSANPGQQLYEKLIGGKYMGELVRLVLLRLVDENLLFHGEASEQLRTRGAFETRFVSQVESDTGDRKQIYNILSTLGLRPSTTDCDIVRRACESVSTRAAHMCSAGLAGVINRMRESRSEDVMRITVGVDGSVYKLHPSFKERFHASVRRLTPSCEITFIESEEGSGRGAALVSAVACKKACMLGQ
Procedure, shortened: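 Human recombinant GK; activator at fixed concentrations from ∼0.010 to 30 μM, each in duplicate, with glucose held at 5 mM. SC1.5 is the activator concentration giving a 1.5-fold rise in enzymatic activity over untreated GK. Assay CV was about 15%.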

Liver microsomes = assay: Drug degradation in human liver microsomes assessed as formation of metabolite 2 level at 20 uM after 30 mins by LCMS/MS analysis; format: ADME, Microsome; conditions: 0.5 h
Procedure, shortened: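 Pooled human liver microsomes at 1 or 2 mg/mL protein in 0.1 M potassium phosphate pH 7.4 with 3 mM MgCl2, 1 mM EDTA and 1 mM NADPH. Substrate was 20 μM C-14 labelled compound, with 1% methanol final. Incubation ran 30 min after a 5 min preincubation and was stopped with ice-cold methanol or 50% aqueous TFA.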

| Activity [1] [µM] | Drug metabolism (Liver microsomes) [ng/mL] | Compound |
| --- | --- | --- |
| 0.18 |  | CS(=O)(=O)c1ccc(C(CC2CCCC2)C(=O)Nc2cnccn2)cc1Cl (racemic) |
| 0.15 |  | CS(=O)(=O)c1ccc(C(CC2CCCC2)C(=O)Nc2ncccn2)cc1Cl (racemic) |
| 1.4 | < 10 | CNC(=O)c1cnc(NC(=O)C(CC2CCCC2)c2ccc(S(C)(=O)=O)cc2)s1 (racemic) |
| 0.065 |  | CS(=O)(=O)c1ccc(C(CC2CCCC2)C(=O)Nc2nccs2)cc1[N+](=O)[O-] (racemic) |
| 1.78 |  | CS(=O)(=O)c1ccc(C(CC2CCCC2)C(=O)Nc2cnccn2)cc1 (racemic) |
| 0.667 | 167.3 | CS(=O)(=O)c1ccc(C(CC2CCCC2)C(=O)Nc2nc(CCO)cs2)cc1 (racemic) |
| 1.21 |  | CS(=O)(=O)c1ccc(C(CC2CCCC2)C(=O)Nc2ccccn2)cc1 (racemic) |
| 0.111 |  | CS(=O)(=O)c1ccc(C(CC2CCCC2)C(=O)Nc2nccs2)cc1Br (racemic) |
| 0.135 | 42.7 | CS(=O)(=O)c1ccc(C(CC2CCCC2)C(=O)Nc2ncc(Br)s2)cc1 (racemic) |
| 0.119 |  | CS(=O)(=O)c1ccc(C(CC2CCCC2)C(=O)Nc2nccs2)cc1Cl (racemic) |
| 1.74 |  | CS(=O)(=O)c1ccc(C(CC2CCCC2)C(=O)Nc2ccncn2)cc1 (racemic) |
| 0.19 |  | CS(=O)(=O)c1ccc([C@@H](CC2CCCC2=O)C(=O)Nc2cnccn2)cc1Cl (mixture of isomers) |
| 0.292 |  | CS(=O)(=O)c1ccc(C(CC2CCCC2)C(=O)Nc2nccs2)cc1F (racemic) |
| 0.12 |  | CS(=O)(=O)c1ccc(C(CC2CCCC2)C(=O)Nc2ccc3ccccc3n2)cc1Cl (racemic) |
